Test [1] addresses T1, Phosphatidylinositol 4,5-bisphosphate 3-kinase catalytic subunit delta isoform (Homo sapiens) (UniProt O00329).
T1 sequence (whole entry): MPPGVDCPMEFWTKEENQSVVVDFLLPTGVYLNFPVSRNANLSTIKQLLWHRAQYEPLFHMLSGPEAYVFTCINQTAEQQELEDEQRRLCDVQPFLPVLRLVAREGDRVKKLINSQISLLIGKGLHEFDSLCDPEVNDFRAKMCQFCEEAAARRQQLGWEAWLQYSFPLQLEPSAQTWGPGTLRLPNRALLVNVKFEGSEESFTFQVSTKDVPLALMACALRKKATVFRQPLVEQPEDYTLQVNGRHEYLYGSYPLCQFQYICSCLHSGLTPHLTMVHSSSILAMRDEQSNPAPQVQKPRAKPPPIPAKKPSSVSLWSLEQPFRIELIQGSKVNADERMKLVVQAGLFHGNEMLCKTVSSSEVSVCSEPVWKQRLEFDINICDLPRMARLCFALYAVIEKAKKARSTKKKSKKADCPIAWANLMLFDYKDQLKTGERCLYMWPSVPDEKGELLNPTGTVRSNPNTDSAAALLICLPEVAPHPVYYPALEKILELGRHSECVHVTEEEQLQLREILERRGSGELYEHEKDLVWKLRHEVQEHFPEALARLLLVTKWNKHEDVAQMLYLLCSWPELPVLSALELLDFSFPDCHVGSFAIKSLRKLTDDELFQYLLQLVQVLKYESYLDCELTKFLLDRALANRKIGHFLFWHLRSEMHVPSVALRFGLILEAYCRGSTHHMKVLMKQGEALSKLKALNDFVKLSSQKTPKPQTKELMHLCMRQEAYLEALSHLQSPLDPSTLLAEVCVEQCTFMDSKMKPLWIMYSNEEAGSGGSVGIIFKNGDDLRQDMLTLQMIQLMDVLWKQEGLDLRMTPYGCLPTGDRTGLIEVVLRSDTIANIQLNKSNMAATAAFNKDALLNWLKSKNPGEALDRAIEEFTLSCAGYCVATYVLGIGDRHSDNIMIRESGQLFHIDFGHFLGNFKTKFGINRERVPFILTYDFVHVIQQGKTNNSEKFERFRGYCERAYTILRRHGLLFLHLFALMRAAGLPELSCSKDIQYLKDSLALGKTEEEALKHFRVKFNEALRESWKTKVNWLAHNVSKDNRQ
The test is described as follows: Inhibition of PIK3CD ATP labeling site in human A-375 cells at 0.05 uM by KiNativ Profiling analysis relative to control. It is filed as cell-based.

Test [2] concerns the target eIF-2-alpha kinase GCN2 (Homo sapiens) (UniProt Q9P2K8). The test is described as follows: Inhibition of GCN2 domain2 Lys1 labeling site in human A-375 cells at 0.5 uM by KiNativ Profiling analysis relative to control. It is filed as cell-based.
Test [3] concerns the target 5'-AMP-activated protein kinase catalytic subunit alpha-2 (Homo sapiens) (UniProt P54646). The test is described as follows: Inhibition of AMPKa2 Lys1 labeling site in human A-375 cells at 5 uM by KiNativ Profiling analysis relative to control. It is filed as cell-based. The gist of the method: (§1)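 Live A375 melanoma cells were treated with compound at 5 or 0.5 μM, then lysed. The lysates were labeled with a lysine-reactive ATP or ADP-biotin probe. Kinase protection from probe labeling was measured by KiNativ.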

For test [4], the target named is Ribosomal protein S6 kinase alpha-3 (Homo sapiens) (UniProt P51812). Description: Inhibition of RSK2 domain2 Lys2 labeling site in human A-375 cells at 0.05 uM by KiNativ Profiling analysis relative to control. It is filed as cell-based.
Ribosomal protein S6 kinase alpha-3 (Homo sapiens), sequence (P51812 whole entry, the tested form may be a part): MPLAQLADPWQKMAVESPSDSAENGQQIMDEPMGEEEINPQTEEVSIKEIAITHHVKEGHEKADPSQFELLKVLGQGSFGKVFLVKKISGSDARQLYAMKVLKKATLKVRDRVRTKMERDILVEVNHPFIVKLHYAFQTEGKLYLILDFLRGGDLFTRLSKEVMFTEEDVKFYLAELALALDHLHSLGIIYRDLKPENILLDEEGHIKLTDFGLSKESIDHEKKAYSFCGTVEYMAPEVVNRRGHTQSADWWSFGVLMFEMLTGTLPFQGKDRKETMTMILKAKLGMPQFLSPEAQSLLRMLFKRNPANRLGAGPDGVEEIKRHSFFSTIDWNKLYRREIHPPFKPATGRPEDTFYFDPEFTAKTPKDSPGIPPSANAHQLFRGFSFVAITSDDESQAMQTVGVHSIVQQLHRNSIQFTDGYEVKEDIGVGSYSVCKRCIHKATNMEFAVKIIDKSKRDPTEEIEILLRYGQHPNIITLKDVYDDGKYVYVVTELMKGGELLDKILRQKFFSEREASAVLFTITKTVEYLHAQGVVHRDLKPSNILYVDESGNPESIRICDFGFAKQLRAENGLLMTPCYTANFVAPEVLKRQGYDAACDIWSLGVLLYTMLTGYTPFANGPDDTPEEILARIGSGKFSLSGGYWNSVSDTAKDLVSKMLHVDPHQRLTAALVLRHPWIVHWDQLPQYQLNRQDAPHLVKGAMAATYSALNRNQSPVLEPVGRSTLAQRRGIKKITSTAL
The nature of test [5]: Inhibition of KHS1 Lys1 labeling site in human A-375 cells at 0.05 uM by KiNativ Profiling analysis relative to control. To be noted: condition cancer.
For test [6], the target named is Serine/threonine-protein kinase Nek7 (Homo sapiens) (UniProt Q8TDX7). Description: Inhibition of NEK7 Lys1 labeling site in human A-375 cells at 5 uM by KiNativ Profiling analysis relative to control. It is filed as cell-based.
In test [7] the target is Tyrosine-protein kinase ABL1 (Homo sapiens, UniProt P00519). The test is described as follows: Inhibition of ABL ACT labeling site in human A-375 cells at 5 uM by KiNativ Profiling analysis relative to control. It is filed as cell-based. The gist of the method: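 Intact A375 melanoma cells were treated with compound at 5 or 0.5 μM, then lysed. Lysate kinases were labeled with a lysine-reactive ATP or ADP-biotin probe (KiNativ). Inhibition is read as protection of each kinase labeling site from probe labeling.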

For test [8], the target named is T2, Aurora kinase A (Homo sapiens) (UniProt O14965).
T2 sequence (whole entry): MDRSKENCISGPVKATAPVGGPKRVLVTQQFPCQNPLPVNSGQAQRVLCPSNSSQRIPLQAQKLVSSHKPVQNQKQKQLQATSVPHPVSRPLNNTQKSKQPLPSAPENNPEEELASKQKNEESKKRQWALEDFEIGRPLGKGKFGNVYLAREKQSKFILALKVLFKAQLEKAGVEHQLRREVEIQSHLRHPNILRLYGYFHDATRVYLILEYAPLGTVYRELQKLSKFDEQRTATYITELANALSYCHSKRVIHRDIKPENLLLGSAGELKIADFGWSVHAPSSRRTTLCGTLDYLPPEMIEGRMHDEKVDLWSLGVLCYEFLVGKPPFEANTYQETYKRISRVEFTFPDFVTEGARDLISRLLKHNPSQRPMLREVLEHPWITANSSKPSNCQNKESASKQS
Description: Inhibition of AurA ATP Loop labeling site in human A-375 cells at 0.5 uM by KiNativ Profiling analysis relative to control. It is filed as cell-based. The gist of the method: as §1

The target in test [9] is DNA-PK/Ku70/Ku85 (Homo sapiens) (UniProt P78527+P12956+P13010). Description: Inhibition of DNAPK ATP labeling site harbouring KGGSWIQEINVAEKNWYPR in human A-375 cells at 0.05 uM by KiNativ Profiling analysis relative to control. It is filed as cell-based.
Test [10] deals with Serine/threonine-protein kinase 10 (Homo sapiens) (UniProt O94804). Description: Inhibition of LOK Lys1 labeling site harbouring ETGALAAAKVIETK in human A-375 cells at 0.05 uM by KiNativ Profiling analysis relative to control. It is filed as cell-based.
Serine/threonine-protein kinase 10 (Homo sapiens), sequence (O94804 whole entry, looked up): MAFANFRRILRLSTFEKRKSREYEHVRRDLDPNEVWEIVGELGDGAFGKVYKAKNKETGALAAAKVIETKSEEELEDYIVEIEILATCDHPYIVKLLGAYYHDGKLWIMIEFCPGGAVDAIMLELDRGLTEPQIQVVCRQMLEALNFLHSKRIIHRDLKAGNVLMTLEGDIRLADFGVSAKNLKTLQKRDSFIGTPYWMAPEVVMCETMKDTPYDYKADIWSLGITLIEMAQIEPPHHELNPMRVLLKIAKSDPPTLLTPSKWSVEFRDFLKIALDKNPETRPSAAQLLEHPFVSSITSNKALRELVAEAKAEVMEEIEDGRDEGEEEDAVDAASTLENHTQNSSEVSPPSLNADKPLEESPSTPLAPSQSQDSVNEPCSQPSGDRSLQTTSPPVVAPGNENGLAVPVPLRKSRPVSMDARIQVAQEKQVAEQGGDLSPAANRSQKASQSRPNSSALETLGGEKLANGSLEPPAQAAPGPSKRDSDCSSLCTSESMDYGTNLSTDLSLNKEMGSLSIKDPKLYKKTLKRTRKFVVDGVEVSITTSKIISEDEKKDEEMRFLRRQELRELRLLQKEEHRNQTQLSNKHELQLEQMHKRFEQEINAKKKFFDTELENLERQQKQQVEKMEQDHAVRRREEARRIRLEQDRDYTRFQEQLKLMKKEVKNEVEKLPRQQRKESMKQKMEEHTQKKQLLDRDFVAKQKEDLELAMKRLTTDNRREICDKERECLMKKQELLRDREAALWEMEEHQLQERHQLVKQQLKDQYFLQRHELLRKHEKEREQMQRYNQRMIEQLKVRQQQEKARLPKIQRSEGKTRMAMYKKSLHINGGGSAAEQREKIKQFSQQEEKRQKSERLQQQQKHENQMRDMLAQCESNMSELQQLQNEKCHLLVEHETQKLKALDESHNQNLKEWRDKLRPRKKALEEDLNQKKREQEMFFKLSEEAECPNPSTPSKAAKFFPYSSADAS
Test [11] concerns the target Calcium/calmodulin-dependent protein kinase type II subunit delta (Homo sapiens) (UniProt Q13557). Description: Inhibition of CaMK2d Lys1 labeling site in human A-375 cells at 0.05 uM by KiNativ Profiling analysis relative to control. It is filed as cell-based.
Test [12] has as its target Proto-oncogene tyrosine-protein kinase Src (Homo sapiens, UniProt P12931). The test is described as follows: Inhibition of SRC ACT labeling site in human A-375 cells at 5 uM by KiNativ Profiling analysis relative to control. It is filed as cell-based.
The target of test [13] is Serine/threonine-protein kinase SIK3 (Homo sapiens) (UniProt Q9Y2K2). The test is described as follows: Inhibition of QSK Lys2 labeling site in human A-375 cells at 0.5 uM by KiNativ Profiling analysis relative to control. It is filed as cell-based.
The target in test [14] is Tyrosine-protein kinase CSK (Homo sapiens, UniProt P41240). The test is described as follows: Inhibition of CSK ACT labeling site harbouring VSDFGLTKEASSTQDTGKLPVKWTAPEALR in human Huh-7 cell lysate at 1 uM by KiNativ Profiling analysis relative to control. It is filed as subcellular.
Tyrosine-protein kinase CSK, sequence (P41240 2-450 limits assumed): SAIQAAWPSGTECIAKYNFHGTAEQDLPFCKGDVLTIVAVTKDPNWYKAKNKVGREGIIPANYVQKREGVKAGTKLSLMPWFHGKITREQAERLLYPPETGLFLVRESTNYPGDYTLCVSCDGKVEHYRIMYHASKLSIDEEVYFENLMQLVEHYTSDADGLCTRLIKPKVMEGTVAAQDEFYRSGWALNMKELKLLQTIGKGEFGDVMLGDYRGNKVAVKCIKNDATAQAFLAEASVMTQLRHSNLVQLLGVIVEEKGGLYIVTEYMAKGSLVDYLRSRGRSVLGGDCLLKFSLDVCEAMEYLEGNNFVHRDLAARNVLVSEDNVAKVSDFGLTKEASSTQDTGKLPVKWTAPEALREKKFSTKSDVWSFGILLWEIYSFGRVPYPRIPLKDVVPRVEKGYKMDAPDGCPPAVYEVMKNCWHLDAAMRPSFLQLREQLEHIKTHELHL

Proto-oncogene tyrosine-protein kinase Src, sequence (P12931 2-536 limits assumed): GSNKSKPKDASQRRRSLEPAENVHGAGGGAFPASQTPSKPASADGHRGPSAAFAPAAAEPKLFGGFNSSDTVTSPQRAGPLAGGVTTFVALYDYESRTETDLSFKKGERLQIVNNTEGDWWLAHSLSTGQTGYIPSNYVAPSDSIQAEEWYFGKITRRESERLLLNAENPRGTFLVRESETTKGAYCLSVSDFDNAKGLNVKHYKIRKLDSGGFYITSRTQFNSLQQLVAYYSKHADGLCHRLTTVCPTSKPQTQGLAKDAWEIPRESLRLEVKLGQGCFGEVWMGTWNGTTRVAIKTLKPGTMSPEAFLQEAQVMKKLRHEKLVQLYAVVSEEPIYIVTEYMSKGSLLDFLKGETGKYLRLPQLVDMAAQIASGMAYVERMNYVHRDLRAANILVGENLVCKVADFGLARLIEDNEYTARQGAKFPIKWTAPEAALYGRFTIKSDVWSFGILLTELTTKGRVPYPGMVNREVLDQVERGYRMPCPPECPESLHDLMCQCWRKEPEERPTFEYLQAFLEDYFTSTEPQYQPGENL
Calcium/calmodulin-dependent protein kinase type II subunit delta (Homo sapiens), sequence (Q13557 whole entry): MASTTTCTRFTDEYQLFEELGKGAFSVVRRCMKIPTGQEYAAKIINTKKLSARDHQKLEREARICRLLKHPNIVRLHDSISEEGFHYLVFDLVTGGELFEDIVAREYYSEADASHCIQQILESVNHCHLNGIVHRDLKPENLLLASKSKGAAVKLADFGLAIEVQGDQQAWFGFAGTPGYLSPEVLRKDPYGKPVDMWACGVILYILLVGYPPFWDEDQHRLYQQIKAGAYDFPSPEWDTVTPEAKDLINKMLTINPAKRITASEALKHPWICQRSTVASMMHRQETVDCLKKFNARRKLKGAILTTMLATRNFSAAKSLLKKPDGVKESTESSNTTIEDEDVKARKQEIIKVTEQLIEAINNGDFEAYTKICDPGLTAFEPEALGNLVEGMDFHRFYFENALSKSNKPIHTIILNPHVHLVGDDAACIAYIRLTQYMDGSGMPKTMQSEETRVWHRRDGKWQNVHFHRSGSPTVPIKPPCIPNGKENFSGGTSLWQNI
eIF-2-alpha kinase GCN2 (Homo sapiens), sequence (Q9P2K8 whole entry, the tested form may be a part): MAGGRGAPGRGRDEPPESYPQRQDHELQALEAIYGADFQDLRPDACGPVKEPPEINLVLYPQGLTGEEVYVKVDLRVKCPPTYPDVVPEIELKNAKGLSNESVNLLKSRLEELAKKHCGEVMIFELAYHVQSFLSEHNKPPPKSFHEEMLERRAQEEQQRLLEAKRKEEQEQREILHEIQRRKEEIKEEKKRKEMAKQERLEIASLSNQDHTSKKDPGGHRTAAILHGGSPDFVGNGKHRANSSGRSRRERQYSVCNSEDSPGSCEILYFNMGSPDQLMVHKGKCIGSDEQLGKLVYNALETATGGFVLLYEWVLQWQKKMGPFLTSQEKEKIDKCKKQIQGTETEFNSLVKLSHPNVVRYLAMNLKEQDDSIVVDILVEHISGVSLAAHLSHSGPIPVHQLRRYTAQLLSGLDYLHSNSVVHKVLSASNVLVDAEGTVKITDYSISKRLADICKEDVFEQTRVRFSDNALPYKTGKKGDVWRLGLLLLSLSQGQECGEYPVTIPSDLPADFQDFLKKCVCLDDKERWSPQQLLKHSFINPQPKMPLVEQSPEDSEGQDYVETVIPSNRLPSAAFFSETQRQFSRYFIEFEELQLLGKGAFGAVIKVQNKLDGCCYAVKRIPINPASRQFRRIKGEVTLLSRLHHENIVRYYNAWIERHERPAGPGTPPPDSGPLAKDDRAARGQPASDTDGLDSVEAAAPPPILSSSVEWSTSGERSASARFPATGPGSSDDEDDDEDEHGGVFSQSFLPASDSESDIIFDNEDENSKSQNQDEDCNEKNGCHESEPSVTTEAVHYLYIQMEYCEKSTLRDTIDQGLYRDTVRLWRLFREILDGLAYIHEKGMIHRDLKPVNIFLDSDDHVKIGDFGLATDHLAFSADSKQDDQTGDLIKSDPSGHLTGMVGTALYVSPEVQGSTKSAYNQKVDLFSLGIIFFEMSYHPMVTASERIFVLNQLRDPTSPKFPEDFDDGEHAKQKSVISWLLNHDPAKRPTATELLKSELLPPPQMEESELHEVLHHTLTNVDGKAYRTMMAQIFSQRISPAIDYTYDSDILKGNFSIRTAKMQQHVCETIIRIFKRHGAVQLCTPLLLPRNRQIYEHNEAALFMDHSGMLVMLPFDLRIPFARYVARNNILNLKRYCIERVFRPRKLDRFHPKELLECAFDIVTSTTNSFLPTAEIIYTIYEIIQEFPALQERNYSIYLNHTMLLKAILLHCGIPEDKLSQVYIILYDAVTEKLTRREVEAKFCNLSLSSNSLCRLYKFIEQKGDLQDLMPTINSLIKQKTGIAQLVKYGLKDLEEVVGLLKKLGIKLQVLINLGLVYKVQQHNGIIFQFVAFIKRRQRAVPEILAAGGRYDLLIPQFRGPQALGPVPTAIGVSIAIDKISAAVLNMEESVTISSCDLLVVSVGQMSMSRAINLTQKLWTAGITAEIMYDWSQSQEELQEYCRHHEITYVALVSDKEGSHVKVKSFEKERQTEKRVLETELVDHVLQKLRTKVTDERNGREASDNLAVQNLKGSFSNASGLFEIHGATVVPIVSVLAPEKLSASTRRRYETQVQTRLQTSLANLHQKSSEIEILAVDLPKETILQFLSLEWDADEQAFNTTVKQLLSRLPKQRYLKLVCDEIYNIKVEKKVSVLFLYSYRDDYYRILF

In the case of `CCN1CCN(Cc2ccc(NC(=O)c3ccc(C)c(/C=C/c4cnc5[nH]ccc5c4OC)c3)cc2C(F)(F)F)CC1`, the inhibition in test [1] was 24.3%; in [2], 40.4%; in test [3], 37%; in [4] it was 0.3%; in test [6] it was -1.8%; in test [7], greater than 98%. Also, the inhibition is 30.2% in [8]; -3.2% in test [9]; 39.6% in test [10]; 14% in test [11]; greater than 99% in test [12]; 40.3% in test [13]. Moreover, the inhibition at 0.05 µM in test [5] was determined as 29.4%.

With `CNc1cc(Oc2cc(C(=O)Nc3cc(-n4cnc(C)c4)cc(C(F)(F)F)c3)ccc2C)ncn1`, in test [14], the inhibition is -2.8%.

With `CCN1CCN(Cc2ccc(NC(=O)c3ccc(C)c(Oc4ccnc5[nH]ccc45)c3)cc2C(F)(F)F)CC1`, the inhibition is 4.1% in test [1]; -10% in [2]; 11.6% in test [3]; 2.2% in test [4]; 0.3% in test [6]; greater than 98% in [7]. Besides, the inhibition in test [8] is 31.2%; in test [9], 6.7%; in [10] it was 40.5%; in test [11], 13.1%; in test [12], 89.6%; in test [13], 39.8%. The inhibition at 0.05 µM in test [5] was found to be 14.9%.

Turning to `CNc1cc(Oc2cc(C(=O)Nc3cc(N4CCN(C)CC4)cc(C(F)(F)F)c3)ccc2C)ncn1`, the inhibition in test [14] was 26.9%.

For orientation: inhibition means the drop in the measured response relative to a control, in per cent.
